Measured values taken from ChEMBL document CHEMBL1125629, “Beta-substituted beta-phenylpropionyl chymotrypsins. Structural and stereochemical features in stable acyl enzymes” (J Med Chem, 1991).

Tests used:
[1] = Deacylation rate constant(Kd slow) was determined by proflavin displacement assay
Summary of the method: (§1)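 Proflavin displacement: ester 90 μM (from DMSO) added to α-chymotrypsin 90 μM and proflavin 9 μM (final) in 0.1 M phosphate pH 7.2 at 25 °C. Return of A466 was followed, and the slope of semilog absorbance versus time gave kd. Racemic esters gave biphasic curves yielding kd(fast) and kd(slow), and their ratio approximates deacylation enantioselectivity.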

[2] = kd ratio measured as the kd(fast)/kd(slow) values; format: ADME; summary of the method: as §1
[3] = Deacylation rate constant(Kd fast) was determined by proflavin displacement assay; summary of the method: as §1
[4] = Binding constant of the compound
[5] = Second order rate constant for acylation( ka/Ks); format: ADME
Summary of the method: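 Competitive substrate assay with α-chymotrypsin (25 nM, active-site titrated) in 0.1 M phosphate buffer pH 7.2, 25 °C. MeO-Suc-Ala-Ala-Pro-Phe pNA was at 128 μM with ester at 10–350 μM, DMSO present. A410 followed for up to 300 s, and k_obs came from semilog plots in triplicate. ka and KS were obtained from I0/k_obs versus I0 by Main's equation (KM 50 μM).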

[6] = Acylation rate constant was determined

Structure (SMILES)	Kd [1]	Ratio [2]	Kd [3]	Ks [4]	Ratio [5]	Ka [6]
C=C(C)C[C@H](CC(=O)O)c1ccccc1	0.0023 min⁻¹					
CC(=O)C[C@@H](CC(=O)Oc1ccc(C#N)cc1)c1ccccc1				91 µM	11000 M⁻¹ s⁻¹	58 min⁻¹
CC(=O)C[C@H](CC(=O)Oc1ccc(C#N)cc1)c1ccccc1				630 µM	2000 M⁻¹ s⁻¹	73 min⁻¹
O=C1CC(c2ccccc2)CC(=O)O1	0.204 min⁻¹		0.204 min⁻¹			
O=C(CCc1ccccc1)Oc1ccc([N+](=O)[O-])cc1	15 min⁻¹		15 min⁻¹			
O=C(CC(NC(=O)c1ccccc1)c1ccccc1)Oc1ccc([N+](=O)[O-])cc1 (stereo not given)	0.025 min⁻¹	1200	30 min⁻¹			
CCC(=O)NC(CC(=O)Oc1ccc([N+](=O)[O-])cc1)c1ccccc1 (stereo not given)	0.0029 min⁻¹	1500	4.35 min⁻¹			
O=C(CC(NC(=O)C(F)(F)F)c1ccccc1)Oc1ccc([N+](=O)[O-])cc1 (stereo not given)	0.0063 min⁻¹		0.0063 min⁻¹			
C=C1C[C@H](c2ccccc2)CC(=O)O1 (stereo in doubt; 1 (R))	0.0029 min⁻¹			51 µM	12000 M⁻¹ s⁻¹	35 min⁻¹
C=C1C[C@H](c2ccccc2)CC(=O)O1 (stereo in doubt; 1 (S))		59	0.17 min⁻¹	8 µM	38000 M⁻¹ s⁻¹	17 min⁻¹

Now from value to compound:

Kd [1]	Ratio [2]	Kd [3]	Ks [4]	Ratio [5]	Ka [6]	Structure (SMILES)
0.035 min⁻¹	257	9 min⁻¹				N#CCC(CC(=O)Oc1ccc([N+](=O)[O-])cc1)c1ccccc1 (stereo not given)
0.0036 min⁻¹	42	0.15 min⁻¹				CC(=O)CC(CC(=O)Oc1ccc([N+](=O)[O-])cc1)c1ccccc1 (stereo not given)
0.005 min⁻¹	180	0.9 min⁻¹				O=CCC(CC(=O)Oc1ccc([N+](=O)[O-])cc1)c1ccccc1 (stereo not given)
0.096 min⁻¹		0.096 min⁻¹				CC(C)CC(CC(=O)Oc1ccc([N+](=O)[O-])cc1)c1ccccc1 (stereo not given)
0.01 min⁻¹	7	0.067 min⁻¹				CC(=O)OC(CC(=O)Oc1ccc([N+](=O)[O-])cc1)c1ccccc1 (stereo not given)
0.02 min⁻¹	785	1.57 min⁻¹				CC(=O)N[C@@H](CC(=O)Oc1ccc([N+](=O)[O-])cc1)c1ccccc1
0.048 min⁻¹	49	2.34 min⁻¹				COC(=O)CC(CC(=O)Oc1ccc([N+](=O)[O-])cc1)c1ccccc1 (stereo not given)
	3	0.172 min⁻¹				C=C(C)C[C@@H](CC(=O)Oc1ccc([N+](=O)[O-])cc1)c1ccccc1
0.039 min⁻¹	92	3.58 min⁻¹				O=CNC(CC(=O)Oc1ccc([N+](=O)[O-])cc1)c1ccccc1 (stereo not given)
0.067 min⁻¹	3					C=C(C)C[C@H](CC(=O)Oc1ccc([N+](=O)[O-])cc1)c1ccccc1
0.005 min⁻¹	31	0.154 min⁻¹				NC(=O)CC(CC(=O)Oc1ccc([N+](=O)[O-])cc1)c1ccccc1 (stereo not given)
0.162 min⁻¹		0.162 min⁻¹				C=C(C)CC(CC(=O)Oc1ccc([N+](=O)[O-])cc1)c1ccccc1 (stereo not given)
